Legend:
Rattus norvegicus [1] = assay: Antihypertensive activity against methyl prednisolone acetate-induced hypertension in albino rat assessed as reduction in mean arterial pressure at 20 mg/kg, ip after 1 hr by tail-cuff method; type: functional, Artery; design: scale not given: the % may be the effect or the level left; conditions: route intraperitoneal
Summary of the method: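 Rats were albino, 200–250 g, and restrainer-trained for 10 min/day over 1 week. They were made hypertensive with s.c. methyl prednisolone acetate at 20 mg/kg/wk for 2 weeks. Each compound was suspended in 1% CMC and given i.p. at 20 mg/kg. Mean arterial BP was measured 1 h after dosing in conscious animals by CODA tail-cuff. Data are mean ± SEM, analysed by ANOVA and Dunnett test against the hypertensive control.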

Rattus norvegicus [2] = assay: Antihypertensive activity against methyl prednisolone acetate-induced hypertension in albino rat assessed as reduction in mean arterial pressure at 14 mg/kg, ip after 1 hr by tail-cuff method; type: functional, Artery; design: scale not given: the % may be the effect or the level left; conditions: route intraperitoneal
Summary of the method: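 Albino rats of 200–250 g were trained in a restrainer for 10 min daily for 1 week. Hypertension was induced by s.c. methyl prednisolone acetate at 20 mg/kg/wk for 2 weeks, with an untreated control group kept alongside. Drug was given i.p. and mean arterial BP was read 1 h later in conscious rats by CODA tail-cuff. Results are mean ± SEM, compared with the hypertensive control by ANOVA and Dunnett test.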

Compound	Activity (Rattus norvegicus [1])	Activity (Rattus norvegicus [2])
O=C1CCC(c2ccccc2)=NN1c1n[nH]c(=S)n1-c1ccccc1	30.01%	–
O=C1CCC(c2ccccc2)=NN1c1n[nH]c(=S)n1-c1ccc(Cl)cc1	24.84%	–
Cc1ccc(-n2c(N3N=C(c4ccccc4)CCC3=O)n[nH]c2=S)cc1	38.83%	–
Cc1ccc(C2=NN(c3n[nH]c(=S)n3-c3ccccc3)C(=O)CC2)cc1	27.3%	–
Cc1ccc(C2=NN(c3n[nH]c(=S)n3-c3ccc(Cl)cc3)C(=O)CC2)cc1	41.84%	–
Cc1ccc(C2=NN(c3n[nH]c(=S)n3-c3ccc(C)cc3)C(=O)CC2)cc1	31.25%	–
COc1ccc(C2=NN(c3n[nH]c(=S)n3-c3ccccc3)C(=O)CC2)cc1	32.48%	–
COc1ccc(C2=NN(c3n[nH]c(=S)n3-c3ccc(Cl)cc3)C(=O)CC2)cc1	16.09%	–
COc1ccc(C2=NN(c3n[nH]c(=S)n3-c3ccc(C)cc3)C(=O)CC2)cc1	40.98%	–
CCc1ccc(C2=NN(c3n[nH]c(=S)n3-c3ccccc3)C(=O)CC2)cc1	38.88%	–
CCc1ccc(C2=NN(c3n[nH]c(=S)n3-c3ccc(Cl)cc3)C(=O)CC2)cc1	42.11%	–
CCc1ccc(C2=NN(c3n[nH]c(=S)n3-c3ccc(C)cc3)C(=O)CC2)cc1	32.97%	–
CC(C)Cc1ccc(C2=NN(c3n[nH]c(=S)n3-c3ccccc3)C(=O)CC2)cc1	30.51%	–
CC(C)Cc1ccc(C2=NN(c3n[nH]c(=S)n3-c3ccc(Cl)cc3)C(=O)CC2)cc1	15.85%	–
Cc1ccc(-n2c(N3N=C(c4ccc(CC(C)C)cc4)CCC3=O)n[nH]c2=S)cc1	12.5%	–
O=C1CCC(c2ccc(-c3ccccc3)cc2)=NN1c1n[nH]c(=S)n1-c1ccccc1	10.67%	–
O=C1CCC(c2ccc(-c3ccccc3)cc2)=NN1c1n[nH]c(=S)n1-c1ccc(Cl)cc1	14.37%	–
Cc1ccc(-n2c(N3N=C(c4ccc(-c5ccccc5)cc4)CCC3=O)n[nH]c2=S)cc1	13.13%	–
O=C1CCC(c2ccc(Cl)cc2)=NN1c1n[nH]c(=S)n1-c1ccccc1	12.52%	–
O=C1CCC(c2ccc(Cl)cc2)=NN1c1n[nH]c(=S)n1-c1ccc(Cl)cc1	11.29%	–
Cc1ccc(-n2c(N3N=C(c4ccc(Cl)cc4)CCC3=O)n[nH]c2=S)cc1	11.53%	–
CC(C)NCC(O)COc1cccc2ccccc12 (configuration not stated) [PROPRANOLOL]	–	41.4%
